The source of these data is ChEMBL document CHEMBL2150857, “Design, synthesis and biological evaluation of 5-hydroxy, 5-substituted-pyrimidine-2,4,6-triones as potent inhibitors of gelatinases MMP-2 and MMP-9” (Eur J Med Chem, 2012).

For orientation: inhibition means the share of the control response that was lost under treatment. In general, IC50 refers to the point on the concentration scale where inhibition reaches its midpoint.

The target of assay [1] is T1, Matrix metalloproteinase-9 (Homo sapiens, UniProt P14780). The experiment in a line: Inhibition of recombinant MMP9 catalytic site using Mca-Pro-Leu-Gly-Leu-Dpa-Ala-Arg as substrate at 10 uM incubated for 30 mins prior to substrate addition measured after 3 hrs by fluorimetric assay. The gist of the method:
(§1)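 Percent inhibition against control at a single concentration is measured on recombinant catalytic-domain MMP-8 or MMP-9 (500 pM enzyme solution). Tris-HCl 0.1 M pH 7.5 buffer with NaCl, CaCl2, Brij35, 1 mM APMA. Compound and enzyme 30 min at 25 °C, then substrate (25 μM solution) 3 h at 37 °C. Acetic acid stop, fluorescence 340/405 nm.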

Assay [2] has as its target T2, 72 kDa type IV collagenase (Homo sapiens, UniProt P08253). Put plainly: Inhibition of MMP2 using Mca-Pro-Leu-Gly-Leu-Dpa-Ala-Arg as substrate incubated for 30 mins prior to substrate addition measured after 3 hrs by fluorimetric assay. The gist of the method: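 It is preincubated with inhibitor at 25 °C for 30 min. Substrate is added from a 25 μM solution and incubated 3 h at 37 °C. Acetic acid quench, fluorescence ex 340/em 405 nm. IC50 from 6 concentrations in triplicate, two runs.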
Target sequence in this assay (P08253 whole entry): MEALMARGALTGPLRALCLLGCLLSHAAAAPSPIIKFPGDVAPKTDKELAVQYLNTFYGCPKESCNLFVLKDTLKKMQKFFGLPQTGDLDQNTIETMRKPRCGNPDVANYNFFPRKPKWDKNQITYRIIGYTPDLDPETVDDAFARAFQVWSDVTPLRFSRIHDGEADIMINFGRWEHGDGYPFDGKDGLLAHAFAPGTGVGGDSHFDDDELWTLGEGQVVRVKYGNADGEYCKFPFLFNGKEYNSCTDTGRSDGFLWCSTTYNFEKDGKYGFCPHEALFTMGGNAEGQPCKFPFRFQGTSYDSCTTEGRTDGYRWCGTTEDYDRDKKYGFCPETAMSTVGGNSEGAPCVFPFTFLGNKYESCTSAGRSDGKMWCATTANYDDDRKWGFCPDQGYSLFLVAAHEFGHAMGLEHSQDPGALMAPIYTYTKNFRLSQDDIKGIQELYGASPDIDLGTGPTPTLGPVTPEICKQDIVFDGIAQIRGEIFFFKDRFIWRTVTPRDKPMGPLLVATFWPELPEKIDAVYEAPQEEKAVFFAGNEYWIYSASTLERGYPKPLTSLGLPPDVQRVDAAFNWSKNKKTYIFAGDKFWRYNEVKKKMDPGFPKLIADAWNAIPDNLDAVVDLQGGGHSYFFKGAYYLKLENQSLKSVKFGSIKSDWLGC

Assay [3] concerns the target T3, Neutrophil collagenase (Homo sapiens, UniProt P22894). Put plainly: Inhibition of recombinant MMP8 catalytic site using Mca-Pro-Leu-Gly-Leu-Dpa-Ala-Arg as substrate incubated for 30 mins prior to substrate addition measured after 3 hrs by fluorimetric assay. The gist of the method: (§2)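 Recombinant catalytic-domain MMP-8 or MMP-9 (500 pM enzyme solution) is used in Tris-HCl 0.1 M pH 7.5, 0.1 M NaCl, 10 mM CaCl2, 0.05% Brij35, 1 mM APMA. Preincubated with inhibitor 30 min at 25 °C, then substrate (25 μM solution) 3 h at 37 °C. Acetic acid stop, fluorescence 340/405 nm. IC50 from six concentrations in triplicate, run twice.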
Target sequence in this assay (P22894 whole entry): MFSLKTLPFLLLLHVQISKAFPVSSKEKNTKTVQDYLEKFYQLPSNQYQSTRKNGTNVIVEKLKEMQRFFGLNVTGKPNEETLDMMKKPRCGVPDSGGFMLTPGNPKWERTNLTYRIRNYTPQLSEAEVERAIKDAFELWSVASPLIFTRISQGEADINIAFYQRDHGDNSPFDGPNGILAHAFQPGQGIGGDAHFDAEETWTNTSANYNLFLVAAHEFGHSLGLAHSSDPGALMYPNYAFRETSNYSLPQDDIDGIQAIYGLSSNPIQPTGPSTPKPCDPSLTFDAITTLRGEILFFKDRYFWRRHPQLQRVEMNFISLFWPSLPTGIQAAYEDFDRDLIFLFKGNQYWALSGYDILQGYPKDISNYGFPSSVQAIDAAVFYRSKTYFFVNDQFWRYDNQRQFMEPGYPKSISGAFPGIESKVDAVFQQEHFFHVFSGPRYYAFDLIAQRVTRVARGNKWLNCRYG

Assay [4] concerns the target T1, Matrix metalloproteinase-9. The experiment in a line: Inhibition of recombinant MMP9 catalytic site using Mca-Pro-Leu-Gly-Leu-Dpa-Ala-Arg as substrate incubated for 30 mins prior to substrate addition measured after 3 hrs by fluorimetric assay. The gist of the method:
as §2

Assay [5] has as its target T2, 72 kDa type IV collagenase. The experiment in a line: Inhibition of MMP2 using Mca-Pro-Leu-Gly-Leu-Dpa-Ala-Arg as substrate at 10 uM incubated for 30 mins prior to substrate addition measured after 3 hrs by fluorimetric assay. The essentials:
(§3)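 Buffer: Tris-HCl 0.1 M pH 7.5, 0.1 M NaCl, 10 mM CaCl2, 0.05% Brij35, 1 mM APMA. Compound and enzyme 30 min at 25 °C, then substrate (25 μM solution) 3 h at 37 °C. Acetic acid quench, fluorescence ex 340/em 405 nm.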
Target sequence in this assay (P08253 110-660 limits assumed): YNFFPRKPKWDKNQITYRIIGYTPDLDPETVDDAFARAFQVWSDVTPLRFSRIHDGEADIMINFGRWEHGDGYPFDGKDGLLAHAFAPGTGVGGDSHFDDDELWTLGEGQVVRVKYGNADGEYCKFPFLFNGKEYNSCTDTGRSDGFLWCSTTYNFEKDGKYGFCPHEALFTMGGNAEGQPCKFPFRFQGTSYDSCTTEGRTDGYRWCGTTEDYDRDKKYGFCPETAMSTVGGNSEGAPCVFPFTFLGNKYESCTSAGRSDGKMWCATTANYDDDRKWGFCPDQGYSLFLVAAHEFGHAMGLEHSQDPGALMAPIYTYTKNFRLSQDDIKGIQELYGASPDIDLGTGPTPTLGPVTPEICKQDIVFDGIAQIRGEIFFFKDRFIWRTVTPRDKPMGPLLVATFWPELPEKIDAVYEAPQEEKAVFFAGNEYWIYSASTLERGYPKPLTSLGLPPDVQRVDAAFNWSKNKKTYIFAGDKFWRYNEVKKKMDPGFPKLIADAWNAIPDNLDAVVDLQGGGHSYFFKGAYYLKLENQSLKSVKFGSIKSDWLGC

The target in assay [6] is T2, 72 kDa type IV collagenase. The experiment in a line: Inhibition of MMP2 using Mca-Pro-Leu-Gly-Leu-Dpa-Ala-Arg as substrate at 100 uM incubated for 30 mins prior to substrate addition measured after 3 hrs by fluorimetric assay. The essentials:
as §3
Target sequence in this assay (P08253 110-660 limits assumed): as above

Assay [7] deals with T3, Neutrophil collagenase. The experiment in a line: Inhibition of recombinant MMP8 catalytic site using Mca-Pro-Leu-Gly-Leu-Dpa-Ala-Arg as substrate at 100 uM incubated for 30 mins prior to substrate addition measured after 3 hrs by fluorimetric assay. The essentials:
as §1
Target sequence in this assay (P22894 101-467 limits assumed): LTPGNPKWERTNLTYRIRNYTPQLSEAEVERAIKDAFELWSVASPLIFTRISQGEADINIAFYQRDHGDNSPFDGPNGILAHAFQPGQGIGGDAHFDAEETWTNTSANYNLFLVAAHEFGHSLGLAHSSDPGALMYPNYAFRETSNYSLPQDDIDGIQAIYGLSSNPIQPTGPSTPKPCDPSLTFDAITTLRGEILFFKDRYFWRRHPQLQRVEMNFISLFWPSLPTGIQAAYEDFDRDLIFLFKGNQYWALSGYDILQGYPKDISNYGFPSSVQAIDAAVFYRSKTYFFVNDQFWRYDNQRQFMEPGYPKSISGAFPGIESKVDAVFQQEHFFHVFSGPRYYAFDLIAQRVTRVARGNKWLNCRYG

The target in assay [8] is T1, Matrix metalloproteinase-9. Put plainly: Inhibition of recombinant MMP9 catalytic site using Mca-Pro-Leu-Gly-Leu-Dpa-Ala-Arg as substrate at 100 uM incubated for 30 mins prior to substrate addition measured after 3 hrs by fluorimetric assay. The gist of the method:
as §1

T1 sequence (P14780 whole entry): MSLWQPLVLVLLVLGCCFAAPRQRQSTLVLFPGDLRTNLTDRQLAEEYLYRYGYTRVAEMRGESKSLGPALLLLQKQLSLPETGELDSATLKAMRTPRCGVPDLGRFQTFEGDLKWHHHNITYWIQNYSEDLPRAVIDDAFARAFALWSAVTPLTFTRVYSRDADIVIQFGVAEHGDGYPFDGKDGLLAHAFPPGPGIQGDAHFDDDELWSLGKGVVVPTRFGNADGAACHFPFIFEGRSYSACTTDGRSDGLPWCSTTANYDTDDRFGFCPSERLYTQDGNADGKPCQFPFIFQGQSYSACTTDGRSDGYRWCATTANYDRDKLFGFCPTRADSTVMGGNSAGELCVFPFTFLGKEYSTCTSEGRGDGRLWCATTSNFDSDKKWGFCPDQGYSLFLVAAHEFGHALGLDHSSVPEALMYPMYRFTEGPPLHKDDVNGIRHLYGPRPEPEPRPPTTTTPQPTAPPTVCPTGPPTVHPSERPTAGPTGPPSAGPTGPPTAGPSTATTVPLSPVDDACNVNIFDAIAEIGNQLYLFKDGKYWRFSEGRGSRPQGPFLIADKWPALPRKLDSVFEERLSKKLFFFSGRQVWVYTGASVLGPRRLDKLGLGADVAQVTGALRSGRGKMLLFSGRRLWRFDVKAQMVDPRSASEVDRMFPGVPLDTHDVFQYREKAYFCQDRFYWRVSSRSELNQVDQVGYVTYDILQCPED

For the compound `O=C1NC(=O)C(O)(CC(=O)c2ccc(C(F)(F)F)cc2)C(=O)N1`, the inhibition in assay [1] is 11%.
As for `O=C1NC(=O)C(O)(CC(=O)c2ccc(-c3ccc(CO)cc3)cc2)C(=O)N1`, the IC50 was 148 nM in assay [2], 210 nM on Neutrophil collagenase [3] and 561 nM in assay [4].
Regarding `CN(C)C(=O)c1ccc(-c2ccc(C(=O)CC3(O)C(=O)NC(=O)NC3=O)cc2)cc1`, the results for the IC50 (in assay [2]; on Neutrophil collagenase [3]; in assay [4]) were 1340 nM, 2020 nM and 3010 nM, respectively.
In the case of `O=C1NC(=O)C(O)(CC(=O)c2ccccc2)C(=O)N1`, in assay [5], the inhibition was found to be 0%.
`O=C1NC(=O)C(O)(CC(=O)c2ccc(-c3ccsc3)cc2)C(=O)N1`: the results for the IC50 (in assay [2]; on Neutrophil collagenase [3]; in assay [4]) were 181 nM, 153 nM and 159 nM, respectively.
As to `O=C(Cc1ccc(-c2ccccc2)cc1)CC1(O)C(=O)NC(=O)NC1=O`, the inhibition in assay [6] turned out to be 10%; at Neutrophil collagenase [7] it was 26%; in assay [8] it was 21%.
As for `CC(=O)c1ccc(-c2ccc(C(=O)CC3(O)C(=O)NC(=O)NC3=O)cc2)cc1`, the IC50 in assay [2] was 30 nM; at Neutrophil collagenase [3], 109 nM; in assay [4], 170 nM.
For `CS(=O)(=O)c1ccc(-c2ccc(C(=O)CC3(O)C(=O)NC(=O)NC3=O)cc2)cc1`, in that order: 58 nM, 66 nM and 650 nM.
The like results for `O=C1NC(=O)C(O)(CC(=O)c2ccc(-c3cccc([N+](=O)[O-])c3)cc2)C(=O)N1` were, in that order, 8100 nM, 2600 nM and 27500 nM.
For `COc1ccc(-c2ccc(C(=O)CC3(O)C(=O)NC(=O)NC3=O)cc2)cc1`, in that order: 121 nM, 184 nM and 141 nM.
For `CC(=O)C(c1ccc(-c2ccccc2)cc1)C1(O)C(=O)NC(=O)NC1=O` (centres undefined), the inhibition in assay [6] worked out at 38%; on Neutrophil collagenase [7], 71%; in assay [8], 28%.
As to `O=C1NC(=O)C(O)(CC(=O)c2ccc([N+](=O)[O-])cc2)C(=O)N1`, the inhibition in assay [1] was 8%; in assay [5], 0%. In addition, on Neutrophil collagenase [3], the IC50 was found to be 63000 nM.
`O=C1NC(=O)C(O)(CC(=O)c2ccc(-c3ccc(OC(F)(F)F)cc3)cc2)C(=O)N1`: the IC50 in assay [2] was determined as 143 nM; on Neutrophil collagenase [3], 715 nM; in assay [4] it was 21 nM.
For `CSc1ccc(-c2ccc(C(=O)CC3(O)C(=O)NC(=O)NC3=O)cc2)cc1`, in that order: 120 nM, 313 nM and 86 nM.
For `O=C1NC(=O)C(O)(CC(=O)c2ccc(-c3ccc(Cl)cc3)cc2)C(=O)N1`, in that order: 278 nM, 271 nM and 66 nM.
The like results for `Cc1ccc(-c2ccc(C(=O)CC3(O)C(=O)NC(=O)NC3=O)cc2)cc1` were, in that order, 301 nM, 336 nM and 103 nM.
